Assay results as given in ChEMBL document CHEMBL1155887, “Structure-activity relationships of 2-aryl-1H-indole inhibitors of the NorA efflux pump in Staphylococcus aureus” (2008).
≈ marks a conversion by molar mass, not a printed value. Calls of active or inactive are those of the source. The rule behind the calls is not given here.

Experiments:
[1] = biological target: T1, Quinolone resistance protein NorA (Staphylococcus aureus) (UniProt P0A0J7); experiment: Inhibition of NorA efflux pump in NorA knockout Staphylococcus aureus K1758 assessed as drug level required for two fold potentiation of berberine MIC at 1.56 to 100 ug/mL after 20 hrs by serial dilution method
T1 sequence (whole entry): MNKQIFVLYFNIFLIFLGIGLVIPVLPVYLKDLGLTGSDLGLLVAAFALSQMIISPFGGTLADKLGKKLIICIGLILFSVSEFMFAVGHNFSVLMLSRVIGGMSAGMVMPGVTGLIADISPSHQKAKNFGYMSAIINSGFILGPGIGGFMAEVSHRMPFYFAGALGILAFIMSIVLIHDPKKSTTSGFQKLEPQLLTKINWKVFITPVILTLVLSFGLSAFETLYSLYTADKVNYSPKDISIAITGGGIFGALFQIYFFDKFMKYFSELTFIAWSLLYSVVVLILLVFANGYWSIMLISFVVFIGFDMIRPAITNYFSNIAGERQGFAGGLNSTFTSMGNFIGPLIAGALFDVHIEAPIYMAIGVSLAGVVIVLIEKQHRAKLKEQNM

[2] = biological target: T1, Quinolone resistance protein NorA (Staphylococcus aureus); experiment: Inhibition of NorA efflux pump in wild type Staphylococcus aureus 8325-4 assessed as drug level required for two fold potentiation of berberine MIC at 1.56 to 100 ug/mL after 20 hrs by serial dilution method
In short: (§1)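 Checkerboard of serial 2-fold dilutions of berberine chloride against inhibitor, with inhibitor at 1.56–100 µg/mL. Berberine ranges were 12.5–100 µg/mL for 8325-4 and 200–800 µg/mL for K2378. Each agent was also diluted alone. Cells at 5 10^5 CFU/mL (final), 37 °C for 20 h, read at 600 nm; OD <0.05 counted as no growth. Inhibitor MIC is the lowest concentration lowering the berberine MIC at least 2-fold.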

[3] = biological target: T1, Quinolone resistance protein NorA (Staphylococcus aureus); experiment: Inhibition of NorA efflux pump in Staphylococcus aureus K2378 overexpressing NorA assessed as drug level required for two fold potentiation of berberine MIC at 1.56 to 100 ug/mL after 20 hrs by serial dilution method; in short: as §1
Staphylococcus aureus [4] = experiment: Antibacterial activity against NorA knockout Staphylococcus aureus K1758 after 18 to 20 hrs by serial dilution method; format: functional
In short: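 Compound alone, without berberine: cells at 10^5 CFU/mL in broth, serial 2-fold dilutions of compound, 18–20 h at 37 °C, growth read at 600 nm. MIC is the lowest concentration giving complete growth inhibition. The testing limit was 1000 µM.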

Staphylococcus aureus [5] = experiment: Antibacterial activity against wild type Staphylococcus aureus 8325-4 after 18 to 20 hrs by serial dilution method; format: functional
In short: (§2)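 Compound alone, without berberine. Cells at 10^5 CFU/mL inoculated into broth and given serial 2-fold dilutions of compound. Incubated 18–20 h at 37 °C, with growth read as absorbance at 600 nm. MIC is the concentration completely inhibiting growth; testing limit 1000 µM.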

[6] = biological target: T1, Quinolone resistance protein NorA (Staphylococcus aureus); experiment: Inhibition of NorA efflux pump overexpressed Staphylococcus aureus K2361 assessed as increase in antibacterial activity of berberine at 0.8 ug/mL
[7] = biological target: T1, Quinolone resistance protein NorA (Staphylococcus aureus); experiment: Inhibition of NorA efflux pump overexpressed Staphylococcus aureus K2361 assessed as increase in antibacterial activity of berberine at 3 ug/mL
[8] = biological target: T1, Quinolone resistance protein NorA (Staphylococcus aureus); experiment: Inhibition of NorA efflux pump in wild type Staphylococcus aureus 8325-4 assessed as ratio of berberine MIC in presence to absence of inhibitor
[9] = biological target: T1, Quinolone resistance protein NorA (Staphylococcus aureus); experiment: Inhibition of NorA efflux pump overexpressing Staphylococcus aureus 8325-4 K2378 assessed as ratio of berberine MIC in presence to absence of inhibitor
[10] = biological target: T1, Quinolone resistance protein NorA (Staphylococcus aureus); experiment: Inhibition of NorA efflux pump overexpressed in Staphylococcus aureus 1199B assessed as increase in susceptibility to ciprofloxacin at 1.5 ug/mL by serial broth microdilution method
Staphylococcus aureus [11] = experiment: Antibacterial activity against Staphylococcus aureus K2378 overexpressing NorA after 18 to 20 hrs by serial dilution method; format: functional; in short: as §2
Escherichia coli [12] = experiment: Antibacterial activity against Escherichia coli O157:H7; format: functional
In short: (§3)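 Gram-negative and Gram-positive panel, MIC in µg/mL. Highest concentration tested was 200 µg/mL for E. coli O157:H7 and 100 µg/mL for Clostridium perfringens.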

Escherichia coli [13] = experiment: Antibacterial activity against Escherichia coli BW-25113; format: functional
In short: (§4)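 Panel of Gram-negative and Gram-positive non-Clostridium strains, compound alone: MIC in µg/mL, with 200 µg/mL the highest concentration tested.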

Escherichia coli [14] = experiment: Antibacterial activity against Escherichia coli UT189; format: functional; in short: as §4
Salmonella typhimurium = experiment: Antibacterial activity against Salmonella Typhimurium CS132; format: functional, Salmonella enterica subsp. enterica serovar Typhimurium; details: Salmonella enterica; in short: as §4
Pseudomonas aeruginosa [15] = experiment: Antibacterial activity against Pseudomonas aeruginosa PAO1; format: functional; in short: as §4
Pseudomonas aeruginosa [16] = experiment: Antibacterial activity against Pseudomonas aeruginosa PA14; format: functional; in short: as §4
Clostridioides difficile [17] = experiment: Antibacterial activity against Clostridium difficile VP110463; format: functional
In short: (§5)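 Clostridium difficile panel, compound alone: MIC in µg/mL, with 100 µg/mL the highest concentration tested.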

Clostridioides difficile [18] = experiment: Antibacterial activity against Clostridium difficile CD196; format: functional; in short: as §5
Clostridioides difficile [19] = experiment: Antibacterial activity against Clostridium difficile CD2001; format: functional; in short: as §5
Enterococcus faecalis [20] = experiment: Antibacterial activity against Enterococcus faecalis MMH594; format: functional; in short: as §4
Enterococcus faecalis [21] = experiment: Antibacterial activity against Enterococcus faecalis V583; format: functional; in short: as §4
Enterococcus faecalis [22] = experiment: Antibacterial activity against Enterococcus faecalis OG1RF; format: functional; in short: as §4
Clostridium perfringens = experiment: Antibacterial activity against Clostridium perfringens; format: functional; in short: as §3

SMILES | MIC [2] [µM] | MIC [3] | MIC (Staphylococcus aureus [4]) [µM] | MIC (Staphylococcus aureus [5]) [µM] | Activity [1] | other results
O=[N+]([O-])c1ccc2[nH]c(-c3ccc(CO)cc3)cc2c1 | 2 | 2 µM | > 1000 | > 1000 |  | MIC [1]: 5 µM
O=[N+]([O-])c1ccc2[nH]c(-c3cc(OCc4ccccc4)ccc3CO)cc2c1 |  |  |  |  |  | fold change (FC) [6]: > 15
O=[N+]([O-])c1ccc2[nH]c(-c3ccccc3)cc2c1 | 1.3 | 1.3 µM | > 1000 | > 1000 |  | Activity [7]: Active; MIC [1]: 0.63 µM; Ratio [8]: 2; Ratio [9]: 2; fold change (FC) [10]: 4
COc1ccc2cc3[n+](cc2c1OC)CCc1cc2c(cc1-3)OCO2 [BERBERINE CHLORIDE] |  |  | 67 | 269 |  | MIC (Staphylococcus aureus [11]): 2150 µM
OCc1cccc(-c2cc3ccccc3[nH]2)c1 | 45 | 45 µM | > 1000 | > 1000 | inactive | 
COC(=O)c1ccccc1-c1cc2cc([N+](=O)[O-])ccc2[nH]1 | 34 | inactive | > 1000 | > 1000 | inactive | 
OCc1ccc2[nH]c(-c3ccccc3)cc2c1 |  |  | 14 (≈ 3.13 µg/mL) | 28 (≈ 6.25 µg/mL) |  | MIC (Staphylococcus aureus [11]): 28 µM (≈ 6.25 µg/mL); MIC (Escherichia coli [12]): > 200 µg/mL; MIC (Escherichia coli [13]): > 200 µg/mL; MIC (Escherichia coli [14]): > 200 µg/mL; MIC (Salmonella typhimurium): > 200 µg/mL; MIC (Pseudomonas aeruginosa [15]): > 200 µg/mL; MIC (Pseudomonas aeruginosa [16]): > 200 µg/mL; MIC (Clostridioides difficile [17]): > 100 µg/mL; MIC (Clostridioides difficile [18]): > 100 µg/mL; MIC (Clostridioides difficile [19]): > 100 µg/mL; MIC (Enterococcus faecalis [20]): > 200 µg/mL; MIC (Enterococcus faecalis [21]): > 200 µg/mL; MIC (Enterococcus faecalis [22]): > 200 µg/mL; MIC (Clostridium perfringens): > 100 µg/mL
O=S(=O)(O)c1ccc2[nH]c(-c3ccccc3)cc2c1 |  |  | > 1000 | > 1000 | inactive | Activity [2]: inactive; Activity [3]: inactive
COC(=O)c1cccc(-c2cc3cc([N+](=O)[O-])ccc3[nH]2)c1 | 1 | 1 µM | > 1000 | > 1000 |  | MIC [1]: 0.51 µM
O=[N+]([O-])c1ccc2[nH]c(-c3cccc(CO)c3)cc2c1 | 5 | 9 µM | > 1000 | > 1000 |  | MIC [1]: 9 µM
OCc1ccccc1-c1cc2ccccc2[nH]1 | 45 | 45 µM | > 1000 | > 1000 | inactive | 
c1ccc(-c2cc3ccccc3[nH]2)cc1 [2-PHENYL-1H-INDOLE] | 65 | 259 µM | > 1000 | > 1000 | inactive | Ratio [8]: 4; Ratio [9]: 4
OCc1ccc(-c2cc3ccccc3[nH]2)cc1 | 22 | 45 µM | > 1000 | > 1000 | inactive | 
N#Cc1ccc2[nH]c(-c3ccccc3)cc2c1 | 3.6 | 7.1 µM | > 1000 | > 1000 | inactive | Ratio [8]: 2; Ratio [9]: 2
CCCOS(=O)(=O)c1ccc2[nH]c(-c3ccccc3)cc2c1 |  |  | 79.3 (≈ 25 µg/mL) | 79.3 (≈ 25 µg/mL) |  | MIC (Staphylococcus aureus [11]): 79.3 µM (≈ 25 µg/mL)
O=[N+]([O-])c1ccc2[nH]c(-c3ccccc3CO)cc2c1 | 47 | 47 µM | > 1000 | > 1000 |  | MIC [1]: 24 µM
COS(=O)(=O)c1ccc2[nH]c(-c3ccccc3)cc2c1 |  |  | 174 (≈ 50 µg/mL) | 174 (≈ 50 µg/mL) |  | MIC (Staphylococcus aureus [11]): 174 µM (≈ 50 µg/mL)
NS(=O)(=O)c1ccc2[nH]c(-c3ccccc3)cc2c1 |  |  | > 1000 | > 1000 | inactive | Activity [2]: inactive; Activity [3]: inactive
O=C(O)c1ccc2[nH]c(-c3ccccc3)cc2c1 |  |  | > 1000 | > 1000 | inactive | Activity [2]: inactive; Activity [3]: inactive
COC(=O)c1ccc2[nH]c(-c3ccccc3)cc2c1 |  |  | > 1000 | > 1000 | inactive | Activity [2]: inactive; Activity [3]: inactive
COC(=O)c1cccc(-c2cc3ccccc3[nH]2)c1 | 5 | 10 µM | > 1000 | > 1000 |  | MIC [1]: 40 µM
COC(=O)c1ccc(-c2cc3cc([N+](=O)[O-])ccc3[nH]2)cc1 | 17 | inactive | > 1000 | > 1000 | inactive | 
COC(=O)c1ccc(-c2cc3ccccc3[nH]2)cc1 | 20 | 40 µM | > 1000 | > 1000 | inactive | 
COC(=O)c1ccccc1-c1cc2ccccc2[nH]1 | 20 | 20 µM | > 1000 | > 1000 | inactive | 
